Assays:
[1] = Apparent dissociation (binding) rate constant was evaluated; format: ADME
How it was run: (§1)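 Partially purified hamster hepatic AHAT was preincubated at 37 °C in pyrophosphate buffer pH 7, 1 mM DTT, KCl, with five inactivator concentrations (0.005–1.0 mM final) for five preincubation periods (1–15 min). Remaining AAB transacetylation activity was then assayed. kobsd came from semilog plots of percent remaining activity vs. time. k_i and K_D came from double-reciprocal plots of kobsd vs. concentration. Three experiments, each in triplicate.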

[2] = test system: N-arylhydroxamic acid N,O-acyltransferase (Mesocricetus auratus); test: Percent protection from inactivation of AHAT was determined using L-methionine
[3] = Ratio of apparent inactivation rate constant to apparent dissociation (binding) rate constant was determined
[4] = test system: N-arylhydroxamic acid N,O-acyltransferase (Mesocricetus auratus); test: Percent protection from inactivation of AHAT was determined using guanosine phosphate
[5] = Apparent inactivation rate constant was evaluated; how it was run: as §1
[6] = test system: N-arylhydroxamic acid N,O-acyltransferase (Mesocricetus auratus); test: Percent protection from inactivation of AHAT was determined using t-RNA
[7] = test system: Hamster; test: Activity measured as 4-aminoazobenzene (AAB) transacetylation rate with partially purified hamster hepatic enzyme; format: ADME; details: cricetinae, in vitro
How it was run: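 Hamster liver (male golden Syrian) 105000g supernatant, ammonium sulfate-fractionated (two- to three-fold), in 0.05 M sodium pyrophosphate pH 7, 1 mM DTT with KCl. 2-min 37 °C equilibration, then hydroxamic acid plus AAB added. Final: 1.0 mM donor, 0.15 mM AAB, 1.0 mg/mL protein, 2.0 min (exceptions: 0.5–0.6 mM donor, 3.5 min). TCA/EtOH stop, A497. Mean ± SE, N = 15–30.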

[8] = test system: N-arylhydroxamic acid N,O-acyltransferase (Mesocricetus auratus); test: Percent protection from inactivation of AHAT was determined using L-cysteine
[9] = test system: N-arylhydroxamic acid N,O-acyltransferase (Mesocricetus auratus); test: Percent protection from inactivation of AHAT was determined using glutathione
[10] = test system: Cricetinae gen. sp.; test: Percent protection from inactivation of AHAT was determined using glutathione; format: functional, Cricetulus griseus; parameters: concentration or dose not given beside the values
How it was run: (§2)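 Run as in the inactivation kinetics: hamster hepatic AHAT was preincubated at 37 °C with a saturating inactivator concentration for 2–20 min (to maximal inactivation). Nucleophile was present at 10 mM (L-cysteine, L-methionine, glutathione, guanosine phosphate) or tRNA at 1 mg/mL. Remaining AAB transacetylation activity was then measured. Protection = percent remaining activity with minus without nucleophile. Mean ± SE of three experiments.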

[11] = test system: Cricetinae gen. sp.; test: Percent protection from inactivation of AHAT was determined using guanosine phosphate; format: functional, Cricetulus griseus; parameters: concentration or dose not given beside the values; how it was run: as §2
[12] = test system: Cricetinae gen. sp.; test: Percent protection from inactivation of AHAT was determined using L-methionine; format: functional, Cricetulus griseus; parameters: concentration or dose not given beside the values; how it was run: as §2
[13] = test system: Cricetinae gen. sp.; test: Percent protection from inactivation of AHAT was determined using L-cysteine; format: functional, Cricetulus griseus; parameters: concentration or dose not given beside the values; how it was run: as §2
[14] = test system: Cricetinae gen. sp.; test: Percent protection from inactivation of AHAT was determined using t-RNA; format: functional, Cricetulus griseus; parameters: concentration or dose not given beside the values; how it was run: as §2

| SMILES | Kd [1] | kinact/KI [3] | kinact [5] | Rate [7] | Protection [2] | Protection [4] | Protection [6] | Protection [8] | Protection [9] | Protection [10] | Protection [11] | Protection [12] | Protection [13] | Protection [14] |
| --- | --- | --- | --- | --- | --- | --- | --- | --- | --- | --- | --- | --- | --- | --- |
| CCOc1ccc2c(c1)Cc1cc(N(O)C(C)=O)ccc1-2 | 3.8 µM | 2940 M⁻¹ s⁻¹ | 0.67 min⁻¹ | 9.6 nmol/mg/min | 43.3% | 21.3% | 19.2% | 34.2% | 39.4% | – | – | – | – | – |
| CC(=O)N(O)c1ccc2c(c1)Cc1ccccc1-2 | 88.8 µM | 360 M⁻¹ s⁻¹ | 1.95 min⁻¹ | 20.9 nmol/mg/min | – | – | – | – | – | 15.7% | 34.9% | 23.1% | 39.1% | 1.9% |
| CC(=O)N(O)c1ccc2c(c1)Cc1cc(F)ccc1-2 | 129 µM | 334 M⁻¹ s⁻¹ | 2.59 min⁻¹ | 26.8 nmol/mg/min | – | – | – | – | – | 55.2% | 58.4% | 38.2% | 54.5% | 17.6% |
| CC(=O)N(O)c1ccc2c(c1)Cc1cc(I)ccc1-2 | 0.4 µM | 2900 M⁻¹ s⁻¹ | 0.07 min⁻¹ | 5.3 nmol/mg/min | – | – | – | – | – | – | – | – | – | – |

More lines, in order of falling Kd [1], values ahead:

| Kd [1] | kinact/KI [3] | kinact [5] | Rate [7] | SMILES | Protection [2] | Protection [4] | Protection [6] | Protection [8] | Protection [9] | Protection [10] | Protection [11] | Protection [12] | Protection [13] | Protection [14] |
| --- | --- | --- | --- | --- | --- | --- | --- | --- | --- | --- | --- | --- | --- | --- |
| 48.8 µM | 258 M⁻¹ s⁻¹ | 0.76 min⁻¹ | 20.1 nmol/mg/min | CC(=O)N(O)c1ccc2c(c1)Cc1cc(Cl)ccc1-2 | – | – | – | – | – | – | – | – | – | – |
| 40 µM | 37.5 M⁻¹ s⁻¹ | 0.09 min⁻¹ | 16.5 nmol/mg/min | CC(=O)N(O)c1ccc2c(c1)Cc1cc(C#N)ccc1-2 | – | – | – | – | – | 30.5% | 5.9% | 8% | 35.9% | 2.9% |
| 35.1 µM | 1770 M⁻¹ s⁻¹ | 3.73 min⁻¹ | 10.9 nmol/mg/min | COc1ccc2c(c1)Cc1cc(N(O)C(C)=O)ccc1-2 | – | – | – | – | – | 46.1% | 54.9% | 28.3% | 47.6% | 32.2% |
| 5.9 µM | 620 M⁻¹ s⁻¹ | 0.22 min⁻¹ | 20.5 nmol/mg/min | CC(=O)N(O)c1ccc2c(c1)Cc1cc(Br)ccc1-2 | – | – | – | – | – | 34.7% | 26.9% | 6.6% | 31.1% | 0% |
| 5.7 µM | 1690 M⁻¹ s⁻¹ | 0.58 min⁻¹ | 4.6 nmol/mg/min | CCCCOc1ccc2c(c1)Cc1cc(N(O)C(C)=O)ccc1-2 | – | – | – | – | – | 6% | 18.9% | 8.1% | 9.3% | 18% |
| 0.4 µM | 10400 M⁻¹ s⁻¹ | 0.25 min⁻¹ | 13.7 nmol/mg/min | CC(=O)c1ccc2c(c1)Cc1cc(N(O)C(C)=O)ccc1-2 | – | – | – | – | – | 26.3% | 1.4% | 0.3% | 32.4% | 8.3% |

From ChEMBL document CHEMBL1123063, “Mechanism-based inactivation of N-arylhydroxamic acid N,O-acyltransferase by 7-substituted-N-hydroxy-2-acetamidofluorenes” (J Med Chem, 1985)
